The list is not random: actives were taken first. Their share in the collection is about 2.5%.
INS promoter inh: TRM-6 insulin promoter activity inhibition; inhibition, % at 2 µM; TRM-6 cells (human fetal islet line), insulin promoter-eGFP reporter, imaging; reporter expression induced with tamoxifen; hit rate 0.9% among 130,000;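 active = inhibition above the mean plus 3 SD, with well images judged a real hit on visual review, cut at about 60% in these data, passing the limit was not always enough; inconclusive = inhibition over the cutoff but images rejected on review; inactive = inhibition not above the cutoff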
NPY-Y2 PAM-ag: potentiates or activates human NPY-Y2 receptor. activation, % at 3.6 µM. AID 1359. hit rate 0.45% among 220,000. P49146. cells expressing NPY-Y2, potentiator/agonist read-out; in the data active = activation above about 27%;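 note: cells stimulated with NPY near EC25 plus isoproterenol at EC100; 0% = vehicle plus submaximal agonist and 100% = vehicle plus saturating agonist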
Target sequence (P49146 whole entry, looked up): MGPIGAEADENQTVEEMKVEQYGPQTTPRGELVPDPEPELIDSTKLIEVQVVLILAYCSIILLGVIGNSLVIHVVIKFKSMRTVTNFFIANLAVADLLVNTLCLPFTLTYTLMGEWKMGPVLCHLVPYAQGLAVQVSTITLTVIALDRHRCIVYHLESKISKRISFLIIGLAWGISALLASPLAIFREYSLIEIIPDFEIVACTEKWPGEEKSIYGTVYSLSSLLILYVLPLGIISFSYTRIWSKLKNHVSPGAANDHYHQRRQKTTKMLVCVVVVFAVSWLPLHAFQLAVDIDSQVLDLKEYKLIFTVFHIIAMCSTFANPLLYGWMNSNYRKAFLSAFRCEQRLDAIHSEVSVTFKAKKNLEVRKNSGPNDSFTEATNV
NPY1 pot ag: potentiates or activates human NPY-Y1 receptor; AID 1304; activation, % at 3.6 µM; NPY-Y1 expressing cells, potentiator/agonist activation; hit rate 0.37% among 220,000; in the data active = activation above about 33%, passing the limit was not always enough;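 note: cells stimulated with NPY at EC10 then isoproterenol at EC100; 0% = low agonist plus stimulus and 100% = saturating agonist plus stimulus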
NPY Y1 blocker: antagonists of human neuropeptide Y receptor Y1 | AID 1040 | hit rate 1% among 200,000 | HEK293-CNG Y1 cells, membrane potential fluorescence; NPY at EC95, then isoproterenol | inhibition, % at 3.6 µM;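 active = inhibition above the campaign mean inhibition of all tested compounds plus 3 SD, cut at about 20% in these data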;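 note: 0% = DMSO wells given NPY plus isoproterenol and 100% = isoproterenol alone without NPY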
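Material: Y1- and CNG-channel-expressing HEK293 cells / Probe or stimulus: NPY 25 nM then isoproterenol 1 µM plus Ro 20-1724 25 µM / Doses: 3.6 µM single dose, DMSO 0.4% / Schedule: compound incubation 1 h at room temperature, readout 45 min post-stimulation / Signal: membrane potential fluorescence / Benchmarks: isoproterenol-only wells as full block versus NPY-plus-isoproterenol wells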
Ins promoter up: MIN6 insulin promoter up-regulation; MIN6 insulin promoter-GFP reporter, high-content imaging; stronger effect = higher value; z-score at 5 µM; hit rate 0.3% among 190,000;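 active = z-score above 3 at 5 µM with at least 500 cells counted in the well; inconclusive = wells under 500 cells, flagged as cytotoxic or low count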
NPY-Y2 antag: antagonists of human neuropeptide Y receptor Y2; NPY-Y2 expressing cells, antagonist mode; P49146; AID 793; hit rate 0.99% among 140,000; inhibition, % at 2.7 µM; in the data active = inhibition above about 17%;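 note: 0% = vehicle with agonist challenge and 100% = reference antagonist with challenge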
Starred values were filed as active, the others as inactive.

Screening CC/C(=N\N1CCCCCC1)c1c(O)n(-c2ccccc2C)c(=O)[nH]c1=O returned INS promoter inh 13, NPY-Y2 PAM-ag 4, NPY1 pot ag -6, NPY Y1 blocker -4, Ins promoter up -0.4 and NPY-Y2 antag 7.
COc1ccc(C)cc1NC(=O)c1c(C)nn(Cc2ccccc2)c1Cl was read as NPY-Y2 PAM-ag -19, NPY1 pot ag -24, NPY Y1 blocker 20*, Ins promoter up 1.6 and NPY-Y2 antag 21*.
CCN(CC)C(=O)c1ccc(NC(=O)Nc2ccccc2F)cc1 was read as NPY-Y2 PAM-ag 0, NPY1 pot ag 8, NPY Y1 blocker 6 and Ins promoter up -0.16.
N=C(N)c1c(O)n(C2CCCCC2)c(=O)n(C2CCCCC2)c1=O was read as INS promoter inh 50, NPY-Y2 PAM-ag 31*, NPY1 pot ag 30, NPY Y1 blocker -8, Ins promoter up 0.03 and NPY-Y2 antag 0.
`N#Cc1cc(F)c(N2CCNCC2)cc1Cl` gave INS promoter inh 18, NPY-Y2 PAM-ag -13, NPY1 pot ag -18, NPY Y1 blocker 2, Ins promoter up 0.39 and NPY-Y2 antag 2.
Cc1cc(C=O)c(C)n1C1CCCCC1 was read as INS promoter inh 69*, NPY-Y2 PAM-ag 1, NPY1 pot ag 14, NPY Y1 blocker -4, Ins promoter up 0.94 and NPY-Y2 antag 3.
For O=c1c2cc(Br)ccc2[nH]c(=S)n1-c1ccccc1 the results were INS promoter inh 73*, NPY-Y2 PAM-ag 0, NPY1 pot ag -7, NPY Y1 blocker -4 and Ins promoter up 1.2.
For CCN1CCC2(CCNC2)C1 (stereo not drawn) the results were NPY-Y2 PAM-ag -20, NPY1 pot ag -16, NPY Y1 blocker 1, Ins promoter up -0.45 and NPY-Y2 antag 4.
Screening CCNC(=O)C1OC(n2cnc3c(N)ncnc32)C(O)C1O (stereo not drawn) returned INS promoter inh 31, NPY-Y2 PAM-ag -25, NPY1 pot ag -98, NPY Y1 blocker 127* and NPY-Y2 antag 138*.
`CN(C(=O)CNC(=O)OCc1ccccc1)c1ccc(Br)cc1C(=O)c1ccccc1Cl` gave INS promoter inh -56, NPY-Y2 PAM-ag -19, NPY1 pot ag -41, NPY Y1 blocker 23*, Ins promoter up 0.95 and NPY-Y2 antag 18*.
For CCCCn1c(O)c(C(CC)=NCc2ccc(F)cc2)c(=O)[nH]c1=O the results were INS promoter inh 83*, NPY-Y2 PAM-ag -3, NPY1 pot ag 6, NPY Y1 blocker 0, Ins promoter up -0.36 and NPY-Y2 antag 0.
O=c1c(C=NCc2cccs2)c(O)n(C2CCCCC2)c(=O)n1C1CCCCC1 was read as INS promoter inh 31, NPY-Y2 PAM-ag 5, NPY1 pot ag -2, NPY Y1 blocker -2 and NPY-Y2 antag 1.
For CN[C@H]1C[C@H]2O[C@@](C)([C@H]1OC)n1c3ccccc3c3c4c(c5c6ccccc6n2c5c31)C(=O)NC4 the results were INS promoter inh -335, NPY-Y2 PAM-ag 16, NPY1 pot ag -57, NPY Y1 blocker 54* and NPY-Y2 antag 30*.
`CC(=O)NC1CC2CCC(C1)N2` (stereo not drawn) gave INS promoter inh 79*, NPY-Y2 PAM-ag 9, NPY1 pot ag 13, NPY Y1 blocker -1, Ins promoter up 0.06 and NPY-Y2 antag 2.
Cc1nn(-c2ccccc2)c2c1C(c1ccc3c(c1)OCO3)SCC(=O)N2 (stereo not drawn) was read as INS promoter inh 79*, NPY-Y2 PAM-ag 5, NPY1 pot ag -2, NPY Y1 blocker 1, Ins promoter up -0.41 and NPY-Y2 antag 4.
For O=S(=O)(c1ccccc1)N1CN2CCN(C2)C1 the results were INS promoter inh 86*, NPY-Y2 PAM-ag -5, NPY1 pot ag -5, NPY Y1 blocker -1, Ins promoter up 0.94 and NPY-Y2 antag 1.
For FC(F)(F)C1=NC(C(F)(F)F)=NP(N2CCOCC2)(N2CCOCC2)=N1 the results were NPY-Y2 PAM-ag 3, NPY1 pot ag 17, NPY Y1 blocker -2, Ins promoter up 0.32 and NPY-Y2 antag 0.
For O=[N+]([O-])c1ccc(NCc2ccccc2)c2nonc12 the results were NPY-Y2 PAM-ag -15, NPY1 pot ag -9, NPY Y1 blocker 4 and Ins promoter up 13*.
For COC(=O)[C@H]1C[C@@H]1[C@H](NP(=O)(c1ccccc1)c1ccccc1)c1ccccc1 the results were INS promoter inh -77, NPY-Y2 PAM-ag -13, NPY1 pot ag -36, NPY Y1 blocker 40*, Ins promoter up -0.25 and NPY-Y2 antag 19*.
`Cc1ccc(-c2cc(-c3ccc(C)cc3)[n+](C)o2)cc1` gave INS promoter inh 79*, NPY-Y2 PAM-ag 6, NPY1 pot ag -9, NPY Y1 blocker 0, Ins promoter up inconclusive and NPY-Y2 antag 2.
Screening CCc1ccccc1N1C(=O)/C(=C/c2ccc(N3CCN(C)CC3)o2)C(=O)NC1=S returned INS promoter inh -60, NPY-Y2 PAM-ag 4, NPY1 pot ag 13, NPY Y1 blocker -7, Ins promoter up 3.4* and NPY-Y2 antag 1.
`O=c1c2ccccc2[nH]c(=S)n1-c1cccnc1` gave NPY-Y2 PAM-ag 11, NPY1 pot ag 10 and Ins promoter up 1.3.
Screening c1ccc(C2CC3CC4(CCCC4)N2O3)cc1 (stereo not drawn) returned INS promoter inh -136, NPY-Y2 PAM-ag -9, NPY1 pot ag -16, NPY Y1 blocker -3, Ins promoter up 0.18 and NPY-Y2 antag 3.
Screening O=c1[nH]c2ccccc2c(=O)n1-c1cccc(Cl)c1 returned INS promoter inh 82*, NPY-Y2 PAM-ag 10, NPY1 pot ag 24, NPY Y1 blocker -4, Ins promoter up -0.35 and NPY-Y2 antag 2.
For O=C(Nc1cccc2ccccc12)c1nn(C23CC4CC(CC(C4)C2)C3)cc1Br the results were INS promoter inh 10, NPY-Y2 PAM-ag -7, NPY1 pot ag -8, NPY Y1 blocker 4 and NPY-Y2 antag 3.
Screening O=C(NC1CONC1=O)OCC(Cl)(Cl)Cl (stereo not drawn) returned INS promoter inh 46, NPY-Y2 PAM-ag -19, NPY1 pot ag -37, NPY Y1 blocker 7, Ins promoter up 0.42 and NPY-Y2 antag 3.
For Cc1cc(C(=O)CS(=O)c2ccc(F)cc2)cc(C)c1OC(=O)N(C)C (stereo not drawn) the results were INS promoter inh 14, NPY-Y2 PAM-ag 1, NPY1 pot ag 0, NPY Y1 blocker 1 and Ins promoter up 1.2.
`CC(=O)NC1CC2CCCC(C1)N2` (stereo not drawn) gave NPY-Y2 PAM-ag 9, NPY1 pot ag 10, NPY Y1 blocker 3, Ins promoter up 0.74 and NPY-Y2 antag 1.
For Cc1ccc(-n2c(O)c(C=Nc3ccccc3N)c(=O)[nH]c2=O)cc1C the results were INS promoter inh 18, NPY-Y2 PAM-ag 9, NPY1 pot ag 10, NPY Y1 blocker 2, Ins promoter up -0.21 and NPY-Y2 antag 3.
O=c1[nH]c(=O)n(-c2ccc(F)cc2)c(O)c1C=Nc1ccccc1N1CCCC1 was read as INS promoter inh -22, NPY-Y2 PAM-ag 7, NPY1 pot ag 0, NPY Y1 blocker -5, Ins promoter up 4.4* and NPY-Y2 antag -2.

Screening data as filed in PubChem BioAssay.
